From ChEMBL document CHEMBL1131088 (J Med Chem, 1998)

Tests used:
[1] = system: Jurkat; experiment: In vitro inhibitory activity against Jurkat cell proliferation; assay type: functional, cell-based; details: Homo sapiens
Procedure, shortened: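 Human Jurkat T cells kept in FCS-supplemented RPMI; 5 × 10⁴ cells/well cultured 2 days in 200 μL RPMI with test compound. Proliferation read as [³H]thymidine incorporation at the end of culture.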

[2] = species on record: Mus musculus; experiment: In vitro inhibitory activity against mouse mixed lymphocyte reaction (MLR); assay type: functional
Procedure, shortened: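 Equal numbers of C57Bl/6 (H-2^b) and CBA/2 (H-2^k) spleen cells mixed; 4 × 10⁵ cells/well with serial dilutions (DMSO/water) in 200 μL complete RPMI, 4 days, 37 °C, 5% CO₂. Proliferation by [³H]thymidine incorporation.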

[3] = biological target: Dihydroorotate dehydrogenase (quinone), mitochondrial (Homo sapiens, UniProt Q02127); experiment: In vitro inhibitory activity against human dihydroorotate dehydrogenase (DHODH)
[4] = species on record: Mus musculus; experiment: In vitro inhibitory activity against murine antibody response to T-cell independent B-cell antigen TNP-LPS (type I); assay type: functional
Procedure, shortened: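 C57Bl/6 nu/nu and C57Bl/6 spleen cells, 2 × 10⁵/well in duplicate, IMDM-ATL + 10% FCS with serial drug dilutions and optimal TNP-LPS, 4 days at 37 °C. Pooled supernatants went to ELISA on BSA-DNP plates, developed with biotin anti-mouse IgM, streptavidin-alkaline phosphatase and pNPP, read at 405/490 nm. % inhibition was taken relative to unstimulated (low) and stimulated (high) controls.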

Dihydroorotate dehydrogenase (quinone), mitochondrial, sequence (Q02127 whole entry): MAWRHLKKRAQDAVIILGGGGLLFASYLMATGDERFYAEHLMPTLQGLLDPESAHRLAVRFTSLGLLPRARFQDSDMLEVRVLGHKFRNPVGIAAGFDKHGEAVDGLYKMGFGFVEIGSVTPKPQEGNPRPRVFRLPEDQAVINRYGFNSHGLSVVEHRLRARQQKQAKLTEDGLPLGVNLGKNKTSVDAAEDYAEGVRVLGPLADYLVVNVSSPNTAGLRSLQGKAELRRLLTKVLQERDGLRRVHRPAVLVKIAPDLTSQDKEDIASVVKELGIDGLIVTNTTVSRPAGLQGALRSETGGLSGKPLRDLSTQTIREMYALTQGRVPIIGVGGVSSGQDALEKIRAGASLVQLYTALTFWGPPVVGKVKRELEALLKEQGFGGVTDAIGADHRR

Structure (SMILES)	IC50 [1]	IC50 [2]	IC50 [3]	IC50 [4]
Cc1cc(Nc2ccc(C(F)(F)F)cc2)[nH]n1	> 50 µM	16.5 µM	16.5 µM	26.5 µM
Cc1n[nH]c(Nc2c(F)cc(F)cc2F)c1C#N	–	–	22.4 µM	35 µM
Cc1n[nH]c(Nc2ccc(OC(F)(F)F)cc2)c1C#N	16.1 µM	0.45 µM	0.5 µM	20 µM
Cc1n[nH]c(Nc2ccccc2C(F)(F)F)c1C#N	–	–	> 50 µM	> 50 µM
Cc1nn(C)c(Nc2ccc(C(F)(F)F)cc2)c1C#N	47.2 µM	16.1 µM	> 50 µM	23.1 µM
N#Cc1c(-c2cccnc2)n[nH]c1Nc1ccc(C(F)(F)F)cc1	–	–	> 50 µM	27 µM
N#Cc1c(-c2ccco2)n[nH]c1Nc1ccc(C(F)(F)F)cc1	–	–	> 50 µM	> 50 µM
CCOC(=O)c1c(C)n[nH]c1Nc1ccc(C(F)(F)F)cc1	–	–	> 50 µM	23.8 µM
Cc1n[nH]c(Nc2cccc(C(F)(F)F)c2)c1C#N	–	–	> 50 µM	> 50 µM
N#Cc1c(-c2cccs2)n[nH]c1Nc1ccc(C(F)(F)F)cc1	–	–	> 50 µM	> 50 µM
Cc1n[nH]c(Nc2ccccc2)c1C#N	> 50 µM	> 50 µM	> 50 µM	> 50 µM
Cc1n[nH]c(Nc2ccc(C(C)(C)C)cc2)c1C#N	12.3 µM	7.6 µM	3.6 µM	30.6 µM
Cc1n[nH]c(Nc2ccc(N)cc2)c1C#N	–	–	> 50 µM	> 50 µM
Cc1n[nH]c(Nc2ccc(C(F)(F)F)cc2)c1-c1ccccc1	–	–	> 50 µM	29.4 µM
Cc1ccc(Nc2[nH]nc(C)c2C#N)cc1	–	–	12.1 µM	> 50 µM
Cc1n[nH]c(Nc2cc(C(F)(F)F)cc(C(F)(F)F)c2)c1C#N	16.2 µM	6.7 µM	> 50 µM	28 µM
N#Cc1c(Nc2ccc(C(F)(F)F)cc2)n[nH]c1O	–	–	> 50 µM	> 50 µM
N#Cc1c(-c2ccccc2)n[nH]c1Nc1ccc(C(F)(F)F)cc1	–	–	> 50 µM	32 µM
C/C=C/C[C@@H](C)[C@@H](O)[C@H]1C(=O)N[C@@H](CC)C(=O)N(C)CC(=O)N(C)[C@@H](CC(C)C)C(=O)N[C@@H](C(C)C)C(=O)N(C)[C@@H](CC(C)C)C(=O)N[C@@H](C)C(=O)N[C@H](C)C(=O)N(C)[C@@H](CC(C)C)C(=O)N(C)[C@@H](CC(C)C)C(=O)N(C)[C@@H](C(C)C)C(=O)N1C [CYCLOSPORINE]	> 10 µM	–	–	–

Other lines, results leading:

IC50 [1]	IC50 [2]	IC50 [3]	IC50 [4]	Structure (SMILES)
43 µM	18.7 µM	22.5 µM	14.6 µM	Cc1n[nH]c(Nc2ccc(C(F)(F)F)cc2)c1C
31.2 µM	3.4 µM	6.2 µM	13.8 µM	FC(F)(F)c1ccc(Nc2[nH]nc3c2CCCC3)cc1
> 50 µM	3.1 µM	4 µM	4.7 µM	CC(C)c1n[nH]c(Nc2ccc(C(F)(F)F)cc2)c1C#N
31.8 µM	2.9 µM	> 50 µM	22.4 µM	N#Cc1c(C2CCCC2)n[nH]c1Nc1ccc(C(F)(F)F)cc1
> 50 µM	5.3 µM	> 50 µM	5.8 µM	CC(C)(C)c1[nH]nc(Nc2ccc(C(F)(F)F)cc2)c1C#N
10.8 µM	3.6 µM	> 50 µM	13.6 µM	N#Cc1c(-c2ccncc2)n[nH]c1Nc1ccc(C(F)(F)F)cc1
–	–	2.7 µM	21.3 µM	Cc1n[nH]c(Nc2ccc(C(F)(F)F)cc2)c1CO
–	–	> 50 µM	20.9 µM	Cc1n[nH]c(Nc2ccc(C(F)(F)F)c(Br)c2)c1C#N
> 50 µM	3.7 µM	> 50 µM	14.7 µM	N#Cc1c(Nc2ccc(C(F)(F)F)cc2)n[nH]c1N
> 50 µM	23.6 µM	> 50 µM	19.1 µM	Cc1n[nH]c(N(C)c2ccc(C(F)(F)F)cc2)c1C#N
> 50 µM	6 µM	3.2 µM	11.6 µM	Cc1n[nH]c(Nc2ccc(C#N)cc2)c1C#N
> 50 µM	40.5 µM	> 50 µM	17.1 µM	Cc1n[nH]c(NCc2ccc(C(F)(F)F)cc2)c1C#N
> 50 µM	4.3 µM	9 µM	6.5 µM	Cc1n[nH]c(Nc2ccc([N+](=O)[O-])cc2)c1C#N
> 50 µM	7.4 µM	19.4 µM	9.2 µM	Cc1n[nH]c(Nc2ccc(F)cc2)c1C#N
38.7 µM	7.5 µM	> 50 µM	16.9 µM	CCNc1[nH]nc(Nc2ccc(C(F)(F)F)cc2)c1C#N
> 50 µM	2.1 µM	2.6 µM	5.3 µM	Cc1n[nH]c(Nc2ccc(C(F)(F)F)cc2)c1C#N
17.7 µM	8.6 µM	6.5 µM	16.7 µM	O=C1CCCc2n[nH]c(Nc3ccc(C(F)(F)F)cc3)c21
41 µM	20.3 µM	> 50 µM	17.4 µM	C/C(=N\N)c1c(C)n[nH]c1Nc1ccc(C(F)(F)F)cc1
41.4 µM	7.4 µM	–	5.1 µM	Cc1oncc1C(=O)Nc1ccc(C(F)(F)F)cc1 [LEFLUNOMIDE]
